Consider 37 molecules from ChEMBL document CHEMBL4043206, “Anticancer potential of aminomethylidene-diazinanes I. Synthesis of arylaminomethylidene of diazinetriones and its cytotoxic effects tested in glioblastoma cells” (Bioorg Med Chem, 2017).

Data set [1] deals with LN-229. As to the kind of experiment: Cytotoxicity against human LN229 cells assessed as cell viability at 10 ug/ml incubated for 72 hrs by Guava ViaCount reagent based flow cytometry. Type of data set: functional. The following applies: LN-229, 72 h, read-out: Activity. In outline:
(§1)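 Cells kept as semi-confluent monolayers in DMEM with 10% FBS, 50 U/ml penicillin and […], at 37 °C under 5% CO₂. Seeded at 2 × 10⁴ cells per well in 24-well plates. Compounds were made up as 10 mg/ml DMSO stocks, diluted into medium to a final 1 or 10 μg/ml, and left on the cells for 72 h.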

Data set [2] concerns LN-229. As to the kind of experiment: Cytotoxicity against human LN229 cells assessed as cell viability at 1 ug/ml incubated for 72 hrs by Guava ViaCount reagent based flow cytometry. The format is functional. The following applies: LN-229, 72 h, read-out: Activity. In outline: as §1
Data set [3] is described as follows: Solubility in water. The format is physicochemical. To be noted: buffer.
Data set [4] in a line: Solubility in organic solvents. The format is physicochemical.

As for `O=C1NC(=S)NC(=O)C1=CNc1cccc2c1C(=O)c1ccccc1C2=O`, the viability at 10 µg/mL in data set [1] came to 48.6%. Besides, the viability at 1 µg/mL in data set [2] came to 65%.

As for `CN1C(=O)C(=CNc2cccc3c2C(=O)c2ccccc2C3=O)C(=O)N(C)C1=O`, the viability at 10 µg/mL in data set [1] stood at 86.3%. The viability at 1 µg/mL in data set [2] was 94.7%.

Turning to `O=C1NC(=O)C(=CNc2cccc3ccccc23)C(=O)N1`, in data set [1], the viability at 10 µg/mL turned out to be 95.1%. For the same molecule, the viability at 1 µg/mL in data set [2] came out at 93.2%.

As to `O=C1NC(=O)C(=CNc2ccc3c(c2)C(=O)c2ccccc2C3=O)C(=O)N1`, the viability at 10 µg/mL in data set [1] came out at 17.2%. Further, the viability at 1 µg/mL in data set [2] was found to be 82.9%.

Take `CN1C(=O)C(=CNc2ccccc2)C(=O)N(C)C1=O`: in data set [1], the viability at 10 µg/mL is 96.1%. For the same molecule, the solubility result in data set [3] and in data set [4] was “Insoluble” in each case. Besides, the viability at 1 µg/mL in data set [2] came out at 95%.

As to `O=C1NC(=O)C(=CNc2ccc(-c3ccccc3)cc2)C(=O)N1`, in data set [1], the viability at 10 µg/mL stood at 85.5%. In addition, the viability at 1 µg/mL in data set [2] came out at 92.6%.

As to `O=C1NC(=S)NC(=O)C1=CNc1ccc2c(c1)C(=O)c1ccccc1C2=O`, the viability at 10 µg/mL in data set [1] worked out at 12.3%. For the same molecule, in data set [2], the viability at 1 µg/mL turned out to be 87.4%.

On to `O=C1NC(=O)C(=CNc2ccccc2)C(=O)N1`, for which the viability at 10 µg/mL in data set [1] came out at 96.1%. Moreover, the solubility result in data set [3] and in data set [4] was “Insoluble” each time. The viability at 1 µg/mL in data set [2] worked out at 96.2%.

As to `CN1C(=O)/C(=C/Nc2cccc3ccccc23)C(=O)NC1=S`, the viability at 10 µg/mL in data set [1] amounted to 78.3%. In data set [2], the viability at 1 µg/mL stood at 90%.

Regarding `CN1C(=O)/C(=C/Nc2ccc3ccccc3c2)C(=O)NC1=S`, the viability at 10 µg/mL in data set [1] came to 84.5%. The viability at 1 µg/mL in data set [2] was 94.6%.

Take `O=C1NC(=O)N(c2ccc([N+](=O)[O-])cc2)C(=O)/C1=C/Nc1cccc2c1C(=O)c1ccccc1C2=O`: the viability at 10 µg/mL in data set [1] stood at 10.4%. In addition, in data set [2], the viability at 1 µg/mL was 75.8%.

Consider `O=C1NC(=O)N(c2ccc([N+](=O)[O-])cc2)C(=O)/C1=C/Nc1ccc2c(c1)C(=O)c1ccccc1C2=O`, for which the viability at 10 µg/mL in data set [1] turned out to be 61.8%. Besides, the viability at 1 µg/mL in data set [2] came to 88.2%.

Turning to `CN1C(=O)C(=CNc2ccc(-c3ccccc3)cc2)C(=O)N(C)C1=O`, the viability at 10 µg/mL in data set [1] is 94.6%. Further, the viability at 1 µg/mL in data set [2] was 94.8%.

For `CN1C(=O)NC(=O)/C(=C\Nc2cccc3ccccc23)C1=O`, in data set [1], the viability at 10 µg/mL was 94.5%. For the same molecule, the viability at 1 µg/mL in data set [2] worked out at 89%.

Take `CN1C(=O)C(=CNc2ccc3ccccc3c2)C(=O)N(C)C1=O`: the viability at 10 µg/mL in data set [1] turned out to be 86.6%. Besides, in data set [2], the viability at 1 µg/mL stood at 90.5%.

With `O=C1NC(=O)N(c2ccccc2)C(=O)/C1=C/Nc1cccc2c1C(=O)c1ccccc1C2=O`, in data set [1], the viability at 10 µg/mL worked out at 29.2%. For the same molecule, the viability at 1 µg/mL in data set [2] was determined as 66.3%.

With `CN1C(=O)C(=CNc2ccc3c(c2)C(=O)c2ccccc2C3=O)C(=O)N(C)C1=O`, the viability at 10 µg/mL in data set [1] came out at 68.3%. For the same molecule, in data set [2], the viability at 1 µg/mL stood at 92.4%.

On to `CN1C(=O)/C(=C\Nc2ccccc2)C(=O)NC1=S`, for which, in data set [1], the viability at 10 µg/mL came to 94.3%. The solubility result in data set [3] and in data set [4] was “Insoluble” throughout. The viability at 1 µg/mL in data set [2] turned out to be 94.3%.

On to `O=C1NC(=S)NC(=O)C1=CNc1ccc2cc3ccccc3cc2c1`, for which, in data set [1], the viability at 10 µg/mL is 11%. Further, in data set [2], the viability at 1 µg/mL turned out to be 83.3%.

With `CN1C(=O)NC(=O)/C(=C\Nc2ccc(-c3ccccc3)cc2)C1=O`, the viability at 10 µg/mL in data set [1] was 93.5%. Further, the viability at 1 µg/mL in data set [2] worked out at 96.9%.

For the molecule `CN1C(=O)/C(=C/Nc2ccc(-c3ccccc3)cc2)C(=O)NC1=S`, the viability at 10 µg/mL in data set [1] came out at 89.6%. The viability at 1 µg/mL in data set [2] worked out at 97%.

For the molecule `O=C1NC(=O)N(c2ccccc2)C(=O)/C1=C/Nc1ccc2c(c1)C(=O)c1ccccc1C2=O`, the viability at 10 µg/mL in data set [1] was found to be 76.5%. Also, the viability at 1 µg/mL in data set [2] was 87.6%.

As to `CN1C(=O)NC(=O)/C(=C\Nc2cccc3c2C(=O)c2ccccc2C3=O)C1=O`, in data set [1], the viability at 10 µg/mL came to 35.3%. The viability at 1 µg/mL in data set [2] was 84.8%.

For `CN1C(=O)NC(=O)/C(=C/Nc2ccccc2)C1=O`, in data set [1], the viability at 10 µg/mL came to 95%. Besides, the solubility result in data set [3] and in data set [4] was “Insoluble” each time. Also, the viability at 1 µg/mL in data set [2] was 94.9%.

Turning to `CN1C(=O)/C(=C/Nc2ccc3c(c2)C(=O)c2ccccc2C3=O)C(=O)NC1=S`, the viability at 10 µg/mL in data set [1] was found to be 17.2%. For the same molecule, the viability at 1 µg/mL in data set [2] was 80.8%.

Consider `CN1C(=O)/C(=C/Nc2cccc3c2C(=O)c2ccccc2C3=O)C(=O)NC1=S`, for which the solubility result in data set [3] and in data set [4] was “Insoluble” throughout.

Consider `CN1C(=O)C(=CNc2ccc3cc4ccccc4cc3c2)C(=O)N(C)C1=O`, for which the viability at 10 µg/mL in data set [1] turned out to be 60.8%. Further, the viability at 1 µg/mL in data set [2] came out at 88.1%.

In the case of `CN1C(=O)NC(=O)/C(=C\Nc2ccc3ccccc3c2)C1=O`, the viability at 10 µg/mL in data set [1] amounted to 56%. The viability at 1 µg/mL in data set [2] was found to be 90%.

Consider `CN1C(=O)NC(=O)/C(=C\Nc2ccc3c(c2)C(=O)c2ccccc2C3=O)C1=O`, for which the viability at 10 µg/mL in data set [1] was determined as 28.9%. For the same molecule, the viability at 1 µg/mL in data set [2] was 89.7%.

In the case of `O=C1NC(=O)C(=CNc2cccc3c2C(=O)c2ccccc2C3=O)C(=O)N1`, in data set [1], the viability at 10 µg/mL was found to be 22.1%. Further, the viability at 1 µg/mL in data set [2] worked out at 31.9%.

As for `O=C1NC(=O)C(=CNc2ccc3ccccc3c2)C(=O)N1`, in data set [1], the viability at 10 µg/mL amounted to 82.4%. The viability at 1 µg/mL in data set [2] was determined as 92.4%.

For the molecule `CN1C(=O)C(=CNc2cccc3ccccc23)C(=O)N(C)C1=O`, in data set [1], the viability at 10 µg/mL was found to be 95.4%. In data set [2], the viability at 1 µg/mL is 94.5%.

As to `O=C1NC(=S)NC(=O)C1=CNc1ccc(-c2ccccc2)cc1`, the viability at 10 µg/mL in data set [1] worked out at 13.8%. In data set [2], the viability at 1 µg/mL is 95.3%.

As for `O=C1NC(=S)NC(=O)C1=CNc1ccccc1`, the viability at 10 µg/mL in data set [1] amounted to 95.3%. Further, the solubility entry in data set [3] and in data set [4] was “Insoluble” in each case. The viability at 1 µg/mL in data set [2] was 96.5%.

Take `CN1C(=O)NC(=O)/C(=C\Nc2ccc3cc4ccccc4cc3c2)C1=O`: in data set [1], the viability at 10 µg/mL came to 9.4%. The viability at 1 µg/mL in data set [2] was 60.3%.

In the case of `CN1C(=O)/C(=C/Nc2ccc3cc4ccccc4cc3c2)C(=O)NC1=S`, the viability at 10 µg/mL in data set [1] stood at 3.7%. In data set [2], the viability at 1 µg/mL came to 75%.

Consider `O=C1NC(=S)NC(=O)C1=CNc1ccc2ccccc2c1`, for which the viability at 10 µg/mL in data set [1] worked out at 94.4%. Besides, in data set [2], the viability at 1 µg/mL came to 96.5%.
